Measurements pooled from the literature.
Each line is one published result; the experiments were not run side by side.
Target: Testis-specific serine/threonine-protein kinase 3 (TSSK3, Homo sapiens, UniProt Q96PN8)
One construct used (Q96PN8 1-268): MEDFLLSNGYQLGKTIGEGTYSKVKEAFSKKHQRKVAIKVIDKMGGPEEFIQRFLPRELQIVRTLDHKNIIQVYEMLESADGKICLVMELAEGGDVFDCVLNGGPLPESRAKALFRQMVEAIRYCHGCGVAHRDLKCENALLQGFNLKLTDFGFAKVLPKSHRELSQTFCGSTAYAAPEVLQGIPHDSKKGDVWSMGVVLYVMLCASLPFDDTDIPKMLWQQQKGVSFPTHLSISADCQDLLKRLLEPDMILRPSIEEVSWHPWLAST

Structure (SMILES)	observed	technique	concentration	remaining binding
COc1ccnn2ncc(-c3ccnc(N(C)C)n3)c12	binding	–	1 µM	100%
O=C(c1ccc(Nc2nccc(-c3cc4ccccc4s3)n2)cc1)N1CCC(N2CCCC2)CC1	binding	competition with immobilised ligand	1 µM	100%
C[C@H](c1ccc(F)cc1)N(Cc1cccc(C(=O)O)c1)C(=O)c1cnc2ccccc2c1	cell-free assay	competition with immobilised ligand	1 µM	64%
O=C(NCCCN1CCOCC1)c1ccc(Nc2ncc(Cl)c(-c3ccc(Cl)s3)n2)cc1	binding	competition with immobilised ligand	1 µM	100%
N[C@@H]1CCN(c2nccc(-c3cnn4ncccc34)n2)C1	binding	–	1 µM	100%
Cc1cnc(Nc2ccc(C(=O)N3CCC(N4CCCC4)CC3)cc2)nc1-c1cc2ccccc2s1	binding	competition with immobilised ligand	1 µM	84%
CC1=C(C#N)[C@@H](c2ccc3[nH]nc(C)c3c2)C(C#N)=C(c2ccc(Cl)cc2)N1	cell-free assay	competition with immobilised ligand	1 µM	100%
COc1ncc2cc3ccccc3nc2c1C#N	cell-free assay	competition with immobilised ligand	5 µM	90%
C[C@@]1(Cc2ccc(C#N)cc2)C(=O)N(c2cc(Cl)cc(Cl)c2)c2ncc(C(=O)NC3(c4nc(C5CCC5)no4)CC3)n21	cell-free assay	competition with immobilised ligand	1 µM	100%
CNC(=O)[C@@H]1CC[C@@H](n2c(-c3ccc4cnccc4c3)nc3ccc(C(=O)NCc4cccc(C(N)=O)c4)cc32)C1	binding	competition with immobilised ligand	1 µM	100%
CN(C)c1ncc(F)c(-c2cnn3ncccc23)n1	binding	–	1 µM	99%
O=C(Nc1ccc(Oc2ccc(F)cc2)cc1)N1CCc2ncccc2[C@H]1c1ccc(F)cc1	cell-free assay	competition with immobilised ligand	1 µM	98%
O=C(NCC1CCOCC1)c1n[nH]cc1NC(=O)c1c(F)cccc1F	binding	competition with immobilised ligand	1 µM	100%
C[C@@H]1CCN(c2nccc(-c3cnn4ncccc34)n2)C1	binding	–	1 µM	78%
COc1cc(-c2cn(C3CCc4c(F)cccc4N(CC(F)(F)F)C3=O)nn2)ccc1-n1cnc(C)c1 (centres unmarked)	cell-free assay	competition with immobilised ligand	1 µM	97%
COc1cnc(Nc2cccc(S(N)(=O)=O)c2)nc1N1CCN(c2ccccc2)C(=O)C1	binding	competition with immobilised ligand	1 µM	90%
CN(C)c1nccc(-c2cnn3ncccc23)n1	binding	–	1 µM	100%
c1cncc(-c2cccc(Nc3nccc(NC4CCCCC4)n3)c2)c1	binding	competition with immobilised ligand	10 µM	86%
CCS(=O)(=O)c1cc2cc(C[C@](O)(CC(C)(C)c3ccc(F)cc3C(N)=O)C(F)(F)F)[nH]c2cn1	cell-free assay	competition with immobilised ligand	1 µM	100%
CN(CCCC(F)(F)F)c1nccc(-c2cnn3ncccc23)n1	binding	–	1 µM	85%
